The values that follow come from ChEMBL document CHEMBL3784974, “Design and Structural Characterization of Potent and Selective Inhibitors of Phosphatidylinositol 4 Kinase IIIβ” (J Med Chem, 2016).

The source made the active and inactive calls. No cut-off for these calls is given here.

In assay [1] the target is Phosphatidylinositol 3-kinase catalytic subunit type 3 (Homo sapiens, UniProt Q8NEB9). Description: Inhibition of GST-tagged recombinant human full length VPS34 expressed in baculovirus upto 20 uM preincubated for 15 mins followed by addition of cold ATP/gamma32P-ATP measured after 1 hr in presence of MnCl2. The procedure, abridged:
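Radiometric membrane-capture assay, 10 nM purchased vps34, 15 min preincubation with inhibitor, then 1 h reaction. Final: 50 mM HEPES pH 7.5, 0.1% CHAPS, 2mM MnCl2, 1 mM EGTA, 2 mM DTT, 100 µM PI in PI:DOPS:DOPC, 500 ng/µL BSA, 2% DMSO, 10 µM ATP, 2.5 uCi γ32P-ATP; spots washed, phosphorimaged.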

Assay [2] deals with T1, Phosphatidylinositol 4,5-bisphosphate 3-kinase catalytic subunit delta isoform (Homo sapiens, UniProt O00329).
T1 sequence (O00329 whole entry): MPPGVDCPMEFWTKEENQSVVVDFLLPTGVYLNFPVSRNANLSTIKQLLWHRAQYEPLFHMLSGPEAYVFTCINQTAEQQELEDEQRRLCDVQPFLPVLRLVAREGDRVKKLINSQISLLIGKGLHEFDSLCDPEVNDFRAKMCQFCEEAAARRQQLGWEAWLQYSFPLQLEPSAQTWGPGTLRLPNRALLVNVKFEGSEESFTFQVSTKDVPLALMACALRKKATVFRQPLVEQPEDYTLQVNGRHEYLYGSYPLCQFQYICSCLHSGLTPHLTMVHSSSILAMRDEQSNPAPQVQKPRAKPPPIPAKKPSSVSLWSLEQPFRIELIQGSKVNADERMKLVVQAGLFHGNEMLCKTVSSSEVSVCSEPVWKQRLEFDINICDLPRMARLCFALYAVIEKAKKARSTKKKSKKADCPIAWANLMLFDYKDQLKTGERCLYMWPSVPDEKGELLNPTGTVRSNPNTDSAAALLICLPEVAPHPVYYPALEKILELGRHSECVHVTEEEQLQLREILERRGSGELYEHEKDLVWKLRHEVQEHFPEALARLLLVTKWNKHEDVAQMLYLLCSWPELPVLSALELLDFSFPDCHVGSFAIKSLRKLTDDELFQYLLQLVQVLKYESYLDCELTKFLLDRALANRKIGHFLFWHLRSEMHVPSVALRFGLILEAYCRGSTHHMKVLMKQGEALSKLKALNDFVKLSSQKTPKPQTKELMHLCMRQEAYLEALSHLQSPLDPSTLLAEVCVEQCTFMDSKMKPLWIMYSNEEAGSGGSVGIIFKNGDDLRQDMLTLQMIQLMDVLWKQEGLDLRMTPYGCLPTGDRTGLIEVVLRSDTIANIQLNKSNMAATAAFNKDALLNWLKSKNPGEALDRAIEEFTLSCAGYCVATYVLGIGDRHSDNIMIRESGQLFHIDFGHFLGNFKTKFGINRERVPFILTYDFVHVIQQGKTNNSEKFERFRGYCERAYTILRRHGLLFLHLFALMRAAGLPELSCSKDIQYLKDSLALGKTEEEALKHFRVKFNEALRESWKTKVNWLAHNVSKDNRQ
Description: Inhibition of histidine-tagged recombinant human full length PI3Kdelta expressed in baculovirus preincubated for 15 mins followed by addition of cold ATP/gamma32P-ATP measured after 20 mins in presence of MgCl2. An outline of the steps: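 Final: 50 mM HEPES pH 7.5, 100 mM NaCl, 0.03% CHAPS, 10 mM MgCl2, 1 mM EGTA, 2 mM DTT, 80 µM PIP2 (PIP2:DOPS:DOPC), 500 ng/µL BSA, 2% DMSO, 10 µM ATP, 2.5 uCi γ32P-ATP. Nitrocellulose capture, phosphorimaging.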

Chain of Phosphatidylinositol 3-kinase catalytic subunit type 3 (Q8NEB9 whole entry): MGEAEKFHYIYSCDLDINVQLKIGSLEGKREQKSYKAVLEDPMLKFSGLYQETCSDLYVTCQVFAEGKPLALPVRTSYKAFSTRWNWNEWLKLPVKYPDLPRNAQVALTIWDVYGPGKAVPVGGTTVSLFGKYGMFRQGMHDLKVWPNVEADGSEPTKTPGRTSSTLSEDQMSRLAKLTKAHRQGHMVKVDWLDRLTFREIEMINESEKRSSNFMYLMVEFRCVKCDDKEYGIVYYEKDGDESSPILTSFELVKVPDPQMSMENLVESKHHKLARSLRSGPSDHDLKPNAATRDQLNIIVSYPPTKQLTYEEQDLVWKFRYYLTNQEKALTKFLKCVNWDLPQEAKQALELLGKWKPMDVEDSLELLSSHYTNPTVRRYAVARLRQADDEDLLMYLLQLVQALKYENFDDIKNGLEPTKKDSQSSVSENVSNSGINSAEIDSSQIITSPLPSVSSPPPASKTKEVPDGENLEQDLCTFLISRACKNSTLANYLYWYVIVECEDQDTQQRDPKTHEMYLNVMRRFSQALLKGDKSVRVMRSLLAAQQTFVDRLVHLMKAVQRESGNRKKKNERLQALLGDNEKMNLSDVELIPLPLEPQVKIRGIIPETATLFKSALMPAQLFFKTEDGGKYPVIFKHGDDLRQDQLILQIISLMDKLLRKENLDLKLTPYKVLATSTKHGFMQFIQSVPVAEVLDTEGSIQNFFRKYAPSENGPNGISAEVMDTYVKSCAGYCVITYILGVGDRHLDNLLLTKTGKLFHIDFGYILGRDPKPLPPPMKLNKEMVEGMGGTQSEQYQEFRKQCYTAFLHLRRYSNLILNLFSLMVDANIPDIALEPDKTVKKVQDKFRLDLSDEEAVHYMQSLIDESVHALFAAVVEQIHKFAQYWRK

For the compound `COc1ccc(-c2sc(NC(=O)C(C)(C)C)nc2C)cc1S(=O)(=O)Nc1ccc(O)cc1`, in assay [1], the inhibition result was “inactive”. The IC50 (in general, the point on the concentration scale where inhibition reaches its midpoint) in assay [2] worked out at 720 nM.
As for `COc1ccc(-c2sc(NC(=O)C3CCCC3)nc2C)cc1S(=O)(=O)Nc1ccc(O)cc1`, the inhibition result in assay [1] is “inactive”. The 50% inhibitory concentration (IC50) in assay [2] came to 152 nM.
